HCT116 bCat-KO – primary screen for growth suppressors in beta-catenin knockout HCT116 cells (colon tumor, human). viability, % at 10 µM. hit rate 1.5% among 140,000. AID 818, 2007. HCT116 beta-catenin knockout viability, CellTiter-Glo, 60 h; stronger effect = lower value;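 active means viability at or under a set limit, the compound median less 4 SD, cut at about 6% in these data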;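 further: 0% = Hyamine 1622 control at 20 µM and 100% = untreated cell control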
H69AR inhibit – proliferation blockers of H69AR lung cancer cells, primary screen, cell-based, human, 86K library | AID 598, 2007 | hit rate 6% among 85,000 | viability, % at 10 µM | H69AR lung tumor viability, ATP luminescence, 72 h; stronger effect = lower value;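 active means viability at or below 40%; inactive means viability above 40%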;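 further: multidrug resistant small cell line overexpressing MRP-1 efflux transporter; 100% = mean luminescence of untreated control wells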
HUVEC inhibit – inhibitors of HUVEC proliferation, primary screen, cell-based, 384-well. CellTiter-Glo luminescence, 72 h; stronger effect = lower value. viability, % at 10 µM (by protocol). hit rate 1.1% among 86,000;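 active means viability at or below 30%; inactive means viability above 30%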;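 further: 100% = median luminescence of DMSO-only cell control wells on each plate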
HCT116 PTEN-null – growth suppression of PTEN-null HCT116, primary screen, cell-based, CellTiter-Glo; HCT116 PTEN-null viability, 60 h; stronger effect = lower value; viability, % at 10 µM; hit rate 1.2% among 140,000; AID 827, 2007;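 active means viability at or below a set limit, 4 SD under the median of all tested compounds, cut at about 3.7% in these data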;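 further: PTEN knockout HCT116 line with beta catenin targeted HCT116 as companion control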
Lung fibro prol – antiproliferative effect on LL 47 fibroblasts – human, LL 47 cells, CellTiter-Glo luminescence, primary screen. viability, % at 10 µM. LL 47 human lung fibroblast viability, ATP luminescence; stronger effect = lower value. hit rate 1.1% among 85,000;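 active means viability at or below 50% in the single dose screen; inactive means viability above 50%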;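 further: compound exposure lasted 72 h before the ATP readout; 100% = median luminescence of untreated cell-only wells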
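test system = LL 47 human lung fibroblasts | amount = 1,150 fibroblasts seeded per well | medium = 15% FBS in IMEM | times = overnight cell rest, 72 h compound treatment at 37 °C | measured by = CellTiter-Glo luminescence measuring cellular ATP | read-out = viability percentage against median untreated-cell control | benchmarks = cell-only wells, no compound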
The depositor's hits bear a star; x = no result given. The entries come from a sample that favours hits as a whole.

SMILES | HCT116 bCat-KO | H69AR inhibit | HUVEC inhibit | HCT116 PTEN-null | Lung fibro prol
CCn1c2ccccc2c2nc3cc(S(=O)(=O)N4CCOCC4)ccc3nc21 | 69 | 6.1* | 90 | 84 | 84
Cn1c(=O)n(CCc2ccccc2)c(=O)c2c1nc1n2CCCN1Cc1ccccc1 | 52 | 27* | 71 | 35 | 83
CCOC(=O)c1c(C)c(C(=O)N2CCc3ccccc3C2)c(C)n1CC | 55 | 16* | 70 | 51 | 92
CCOC(=O)c1sc(NC(=O)CSc2nnnn2-c2ccc(C)cc2C)nc1C | 94 | 84 | 25* | 88 | 100
O=C(CSc1nc(-c2ccco2)cc(C(F)(F)F)n1)Nc1ccc(C(=O)N2CCOCC2)cc1 | 92 | 78 | 101 | 86 | 108
CC(C)(C)c1ccc(C(=O)CCCSC2=C(C#N)C(c3ccco3)C3=C(CCCC3=O)N2)cc1 (stereo not drawn) | 62 | 49 | 68 | 53 | 81
COc1cccc(-c2nnc(NC(C)=O)o2)c1 | x | 102 | 100 | x | 98
CCCCCCc1nc2ccccc2c(=O)n1NC(=O)c1c(O)c2cccc3c2n(c1=O)CC3 | x | 36* | 111 | x | 99
Cc1ccnc(SCc2cc(=O)c(OC(=O)c3ccc(Cl)c([N+](=O)[O-])c3)co2)n1 | 101 | x | x | 102 | x
C=C(C)COc1ccc(-c2[nH]ncc2-c2ccc(Br)cc2)c(O)c1 | 1.8* | x | x | 2.2* | x
COc1cc(C(=O)Nc2nc(-c3cccs3)cs2)cc(OC)c1OC | 11 | 14* | 77 | 7 | 85
O=C(N/N=C/c1ccc([N+](=O)[O-])o1)c1cc(-c2ccncc2)nc2ccccc12 | 2.8* | x | x | 3.3* | x
O=C(CCCCCNC(=O)c1ccccc1)N/N=C/c1ccc(O)cc1O | 91 | x | x | 95 | x
COc1cc(OC)cc(-c2nc3cc(C)ccc3o2)c1 | 72 | 31* | 65 | 66 | 70
CCCCOc1ccc(/C=C/C(=O)OCC(=O)N2CC(=O)Nc3ccccc32)cc1OCC | 46 | x | x | 40 | x
COc1ccc(-n2nc(C(=O)Nc3ccc4c(c3)OCO4)c3ccccc3c2=O)c(OC)c1 | 11 | 7.0* | 72 | 20 | 94
CCc1ccc(C(C)NC(=O)c2ncn[nH]2)cc1 (stereo not drawn) | 98 | x | x | 104 | x
CN(C)CCCn1c(SCC(=O)N2c3ccccc3Sc3ccccc32)nc2ccccc2c1=O | 1.6* | x | x | 1.7* | x
O=c1c(C(c2nnnn2C2CCCCC2)N2CCCCC2)coc2ccc(Cl)cc12 (stereo not drawn) | 89 | 18* | 64 | 81 | 94
COc1ccc(/C=N/Nc2snc(SC)c2C#N)cc1OC | 56 | 48 | 64 | 58 | 83
CC1CCCCN1S(=O)(=O)c1ccc(C(=O)Nc2sccc2C(N)=O)cc1 (stereo not drawn) | 55 | 75 | 79 | 80 | 94
O=C(Nc1cccnc1)c1c(O)c2cccc3c2n(c1=O)CC3 | 99 | 15* | 103 | 91 | 100
O=C(Cc1sc(-c2ccccc2Cl)nc1-c1ccccc1)Nc1ccc(F)cc1 | 79 | 11* | 79 | 85 | 45*
COc1cc(C(=O)O/N=C2\C=CC(=O)C(C)=C2)cc(OC)c1OC | 1.5* | x | x | 1.4* | x
COC(=O)c1ccc(NC(=O)C(=O)NCC2CCCO2)cc1 (stereo not drawn) | 96 | x | x | 96 | x
SMILES | HCT116 bCat-KO | H69AR inhibit | HUVEC inhibit | HCT116 PTEN-null | Lung fibro prol
Cc1ccc2c(n1)sc1c(-c3ccc(Br)cc3)c(C#N)c(N)nc12 | 9 | x | x | 3.2* | x
O=C(NCc1cccnc1)C(=O)NCC1OCCCN1S(=O)(=O)c1ccccc1 (stereo not drawn) | 100 | x | x | 88 | x
CC(/C=C/c1ccc2c(c1)OCO2)=N\NC(=O)c1cccc([N+](=O)[O-])c1 | 88 | 7.3* | 31 | 83 | 28*
CCOC(=O)c1c(C(=O)OCC)c(C)n(CCc2ccc(OC)c(OC)c2)c1C | 86 | x | x | 98 | x
Cc1ccc2nc(-c3ccc(NC(=O)CSc4ccccc4)cc3)[nH]c2c1 | 3.2* | x | x | 8 | x
O=C(OCC(=O)c1c[nH]c2ccccc12)c1cc2ccccc2cc1O | 72 | x | x | 70 | x
Cc1cc(C)n(CC(=O)N/N=C/c2ccccn2)n1 | 90 | x | x | 95 | x
O=C(C#Cc1ccccc1)c1cccc([N+](=O)[O-])c1 | 2.4* | 1.4* | 45 | 2.1* | 18*
Cc1cccc(NC(=S)N/N=C2\CC(C)(C)Oc3ccc(O)cc32)c1 | 3.9* | x | x | 3.8* | x

Screening results (PubChem)
